High-throughput results as filed in PubChem BioAssay.
NLRP3 yeast inh – NALP3 inhibition in yeast. Yeast reconstituted NLRP3/ASC/caspase-1, beta-gal luminescence, 24 h. hit rate 0.39% among 330,000. inhibition, % at 10 µM;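 active = inhibition of 50% or more; inactive = inhibition below 50%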;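 also: plate controls were induced DMSO wells for no effect and uninduced yeast grown without galactose for full effect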
NALP1 inh – blocks the NALP1 inflammasome reconstituted in yeast; S. cerevisiae NALP1/ASC/caspase-1 growth, X-gal OD620, 72 h; hit rate 0.61% among 280,000; inhibition, % at 10 µM; in the data active = inhibition mostly above about 24%, no sharp cut-off; inactive = mostly below about 32%
PolyA inh – inhibitors of polyadenylation in S. cerevisiae | activity score, % at 12 µM | S. cerevisiae SKY197-pL101 polyadenylation reporter, beta-gal luminescence; efflux-impaired pdr1/pdr3 knockout yeast; score 100 = 6 SD above DMSO | hit rate 0.02% among 300,000;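 active = lowest replicate activity score at least 50, where 100 means six control SD above control mean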;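 also: yeast exposed to compound for 9 h at 30 °C; higher score means more reporter readthrough which indicates perturbed polyadenylation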
Arr AP2 block – inhibitors of human beta-arrestin and AP2 interaction; hit rate 0.31% among 340,000; inhibition, % at 10 µM; FITC-arrestin peptide / GST-AP2 beads, flow cytometry; AP2 beta2 appendage carries R879A mutation; AID 504490;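 active = inhibition above a set limit, near 3 SD of compounds lacking own fluorescence, cut at about 54% in these data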;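 also: plate controls were DMSO wells for no effect and 5 µM unlabelled arrestin peptide for full effect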
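System: GST-tagged AP2 beta2-adaptin appendage (R879A) on 4 µm glutathione beads / Reagent: FITC-arrestin peptide, 50 nM / Detection: HyperCyt-sampled flow cytometry, FL1 channel, ex 488/em 535 nm / Timing: 12 min plus 1 h, RT / Buffer or medium: PBS plus Tween 20 (0.05%) and BSA (0.1%)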
DSG3 Ab inh – human desmoglein-3 autoantibody binding inhibition; P32926; DSG3-coupled beads, scFv-anti-DSG3-GFP binding, flow cytometry; active compounds read low; binding (percent of control), % at 10 µM; hit rate 0.48% among 310,000;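 active = binding more than 3 SD below its plate's average and above zero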;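 also: hits lower antibody fragment binding to DSG3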
ALR H2O2 inh – blocks human ALR sulfhydryl oxidase activity; P55789; purified ALR, DTT oxidation, H2O2 HRP-luminol luminescence; inhibition, % (test concentration not listed); hit rate 3.8% among 290,000;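 active = mean replicate inhibition above about 79%, with every replicate also reaching it, limit read from the data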
Target sequence (P55789 whole entry, looked up): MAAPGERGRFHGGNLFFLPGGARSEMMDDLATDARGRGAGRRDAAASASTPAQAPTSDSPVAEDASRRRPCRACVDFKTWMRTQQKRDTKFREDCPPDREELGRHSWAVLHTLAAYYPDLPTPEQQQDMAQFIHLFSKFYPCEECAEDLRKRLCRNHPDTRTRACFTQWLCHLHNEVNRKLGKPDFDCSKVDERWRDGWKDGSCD
Starred values were filed as active, the others as inactive; · = no result shown. Sampled rows, rich in hits. Any-hit rate of the full collection: about 4.6%.

SMILES | NLRP3 yeast inh | NALP1 inh | PolyA inh | Arr AP2 block | DSG3 Ab inh | ALR H2O2 inh
CCOc1ccc(-c2nc(CCl)cs2)cc1OC | 20.9 | 11.4 | 0.6 | 18.2 | 106.8 | 98.8*
O=c1nccc(SCc2ccc(Cl)cc2Cl)[nH]1 | 11.4 | 1.7 | -7.4 | 12.4 | 92.0 | 98.7*
CN1CCN(c2ccc(Nc3ccnc4cc(Cl)ccc34)cc2)CC1 | 15.7 | · | -0.9 | 7.4 | 112.1 | 92.3*
CC1CCCCC1NC(=O)CN1CCC(NC(=O)C(C)(C)C)CC1 (stereo unspecified) | · | · | · | · | 99.8 | ·
Cc1cccc(N=c2oc3cc(O)ccc3cc2C(N)=O)c1 | -1.0 | -11.9 | 18.1 | 0.6 | · | 94.5*
COc1cc(C2c3cc4c(cc3CC3COC(=O)N32)OCO4)cc(OC)c1OC (stereo unspecified) | · | · | · | -19.0 | 87.5 | ·
CCCCCCOc1ccc(/C(C)=N/NC2=NCCN2)cc1 | 29.4 | 87.6* | 1.7 | -9.6 | 113.1 | ·
COc1ccc(CN(C)c2ncnc3sccc23)c(OC)c1OC | -12.8 | 3.5 | 11.3 | 10.0 | 95.1 | -0.5
COc1ccc(NC2CCCN(C(=O)c3cc(CC(C)C)nc(N)n3)C2)cc1 (stereo unspecified) | -7.6 | -3.2 | -11.9 | 32.7 | 100.2 | 93.4*
CC(=O)/C(=N\Nc1cccc(Cl)c1)Sc1cccc2cccnc12 | 7.9 | 9.6 | 0.1 | 5.1 | 94.8 | -3.5
CCCOc1cccc(-c2cc(-c3n[nH]c(=S)n3CC)c3ccccc3n2)c1 | 37.4 | -2.0 | -12.8 | 23.0 | 106.6 | ·
Cc1c(N=C/C=C2/N(C)c3ccccc3C2(C)C)c(=O)n(-c2ccccc2)n1C | 3.4 | 3.7 | 11.7 | 8.3 | 92.3 | 99.1*
Cc1ccc(S(=O)(=O)/N=C(/Nc2cccc(O)c2)c2ccccc2)cc1 | 10.1 | -9.3 | -15.4 | 7.5 | · | ·
O=C(O)C(c1ccccc1)N1C(=O)/C(=C\c2ccc(O)c(O)c2)SC1=S (stereo unspecified) | 26.0 | -6.9 | 19.3 | 28.4 | 93.3 | 99.0*
Cc1ccc(C(=O)Sc2cccccc2=O)cc1 | 15.4 | 6.1 | -13.7 | 30.8 | 109.0 | 99.4*
O=C(COc1ccc(F)cc1)N1CCCc2ccccc21 | 1.0 | 16.7 | 9.2 | -11.2 | 131.9 | -2.3
CC1CC(C)CN(C(=O)COC(=O)c2ccc(S(=O)(=O)N(C)c3ccccc3)cc2)C1 (stereo unspecified) | 34.2 | · | · | -4.4 | 100.1 | -6.6
CCCc1cc(=O)oc2cc(OCC(=O)N(C)C)c(Cl)cc12 | 3.4 | -18.0 | 2.4 | 2.4 | 2.6* | -5.5
NS(=O)(=O)c1ccc(CCNC(=O)CCNC(=O)c2ccco2)cc1 | 2.1 | 10.2 | 4.8 | -1.3 | 83.3 | -8.3
COc1ccc(-c2nc(CC(=O)Nc3cccc(S(=O)(=O)NC4=NCCC4)c3)cs2)cc1 | 7.9 | · | · | -14.5 | · | ·
C=CCn1c(NCc2ccc(N(C)C)cc2)nc2ccccc21 | 10.4 | 34.0 | 7.2 | 12.3 | 98.1 | 98.7*
Cc1cc(/C=C(/C#N)C(=O)O)c(C)n1-c1cccc2ccccc12 | -15.6 | 3.9 | 19.3 | 10.2 | 103.7 | 96.1*
COc1ccc2cc(/C=N/NC(=O)CSCc3ccc([N+](=O)[O-])cc3)c(Cl)nc2c1 | -14.6 | 5.8 | -7.8 | -0.1 | 114.2 | 99.1*
COc1ccc(NC2CCCN(C(=O)c3csc(C(C)C)n3)C2)cc1 (stereo unspecified) | 5.3 | 0.9 | 18.5 | 3.7 | · | 99.5*
CN1CCN(C(=O)c2cccn(Cc3c(Cl)cccc3Cl)c2=O)CC1 | 15.6 | 22.8 | -5.0 | -1.8 | 98.1 | 1.9
SMILES | NLRP3 yeast inh | NALP1 inh | PolyA inh | Arr AP2 block | DSG3 Ab inh | ALR H2O2 inh
O=C1CSC(c2ccccc2[N+](=O)[O-])N1c1ccccc1 (stereo unspecified) | 17.0 | -2.1 | 13.5 | -7.4 | 101.0 | 99.4*
C/C(=N\Nc1ccc(C(=O)O)cc1)c1ccc(Br)cc1 | 12.0 | 2.1 | -8.3 | -9.2 | 100.7 | 98.4*
CN(C)c1ccc(C2C3C(=O)N(c4ccc(C(=O)O)cc4)C(=O)C3ON2c2ccccc2)cc1 (stereo unspecified) | 2.4 | 8.4 | -1.3 | -3.2 | 98.3 | 76.0*
Cc1ccccc1NC(=O)CCc1nnc2ccc(N3CCC4(CC3)OCCO4)nn12 | 9.3 | 2.5 | 7.3 | 2.2 | · | -9.6
COc1ccc(C(=O)CCNc2cccc(Cl)c2)cc1 | 16.5 | 27.4 | 6.7 | -5.4 | 113.8 | ·
c1ccc(-c2cccc(-c3ccccn3)n2)nc1 | 47.2 | 51.2* | 24.6 | 0.9 | 101.4 | -2.1
COC(=O)c1cc(NC(=O)COC(=O)CCc2nc3ccccc3c(=O)[nH]2)cc(C(=O)OC)c1 | 12.3 | · | · | -6.1 | 64.8* | ·
Cc1cc(N2CCN(c3ccccc3)CC2)nc(-c2ccccc2)n1 | 14.9 | 17.8 | -46.9 | 26.8 | 106.4 | 2.2
O=C(CSc1nnc(CNC(=O)c2ccc(F)cc2)o1)Nc1ccc2c(c1)OCCO2 | 9.9 | 12.3 | -17.1 | -0.2 | 104.9 | 30.2
COC(=O)c1ccn(CC(=O)NC2CCCCC2)n1 | 6.7 | -3.9 | 0.2 | -14.1 | 102.2 | 93.5*
Cc1ccc(C(=O)Cc2ccccc2)cc1 | · | · | · | 1.7 | 105.9 | ·
Cc1cccc(N(C(=O)CCC(=O)Nc2cc(C)on2)C(C(=O)NC2CCCC2)c2ccccc2)c1 (stereo unspecified) | 19.4 | 7.5 | -15.4 | 0.5 | 98.0 | ·
CNC(=O)CSc1nc2nn(-c3ccccc3)c(=O)c-2c2n1CCCCC2 | 5.4 | 10.7 | 6.4 | 1.8 | 102.8 | -4.7
O=C(NCc1cccnc1)c1ccc(COc2ccccc2Cl)cc1 | 7.6 | 2.6 | 4.2 | 3.1 | 81.7 | 98.3*
CC(C)CCN1CCN(C2CCN(c3ccc4c(c3)OCO4)CC2)CC1CCO (stereo unspecified) | 9.0 | 14.5 | 11.5 | 4.8 | 107.0 | 99.1*
COCCNC(=O)c1cccc(OC2CCN(Cc3ccc(OC(F)F)cc3)CC2)c1 | 7.5 | 8.3 | -11.9 | 28.6 | 107.4 | ·
COc1cc(-c2nc(CN3CCCN(C(=O)c4ccco4)CC3)c(C)o2)ccc1F | 11.0 | -15.8 | 10.4 | -9.0 | 107.1 | -5.3
Cc1cccc(OC(=O)c2ccc3c(=O)n4c(nc3c2)CCC4)c1 | · | · | · | · | 96.1 | ·
Cc1ccc(-c2nnc(Nc3ccccc3)o2)cc1 | 36.6 | 9.7 | -8.8 | -3.8 | 100.6 | -2.1
CN(C)c1ccc(/C=C(/NC(=O)c2ccccc2Cl)C(=O)NCCN2CCOCC2)cc1 | 2.2 | 11.1 | 6.1 | -1.8 | 110.4 | 88.5*
CC(C)C[C@@H](C(=O)N[C@@H](C(=O)O)c1ccccc1)N1C(=O)N2CCc3c([nH]c4ccccc34)[C@@]2(C)C1=O | -3.5 | -17.6 | 8.4 | -7.4 | 100.9 | 6.0
Nc1ccc(-c2nc3c(Cl)c(N)ccc3[nH]2)cc1 | 4.0 | 4.8 | 19.6 | 41.5 | 97.7 | 98.5*
CN1Cc2c(N3CCOCC3)nc(SCc3ccccc3)c(C#N)c2CC1(C)C | -2.8 | 14.9 | 12.9 | 17.6 | 99.0 | -9.2
COc1c(-c2ccc(O)c(O)c2)oc2cc(O)cc(O)c2c1=O | 14.7 | -12.4 | -6.7 | 2.2 | 95.0 | 98.5*
